Screening data: PubChem, Johns Hopkins Ion Channel Center
RGS4 pot: RGS4 potentiation or activation; B-score at 10 µM; HEK293 M3R/inducible RGS4, carbachol calcium flux Fluo4; hits give low values; hit rate 0.92% among 310,000;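 active = B-score of the integrated calcium signal more than 4 SD below the library mean, with starting fluorescence not abnormally high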;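 note: negative B-score means reduced calcium response which marks RGS4 activation or potentiation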
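test system = HEK293 cells with stable M3R and inducible RGS4 | schedule = recording 10 s baseline at 1 Hz, 100 s post-agonist | technique = Fluo4-AM (2 µM) calcium-flux fluorescence, kinetic read | measure = Agonist-evoked peak-minus-minimum fluorescence over baseline, integrated ratio, B score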
MrgX1 ag: activates human MrgX1 receptor signaling; B-score at 10 µM; hit rate 0.44% among 310,000; Q96LB2; MrgX1-HEK293 cells, Fluo-4 calcium fluorescence, agonist mode; hits give high values;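 active = calcium response B-score plate-corrected fluorescence ratio at least 3 library SD, with starting fluorescence B-score inside 5 SD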
Target sequence (Q96LB2 whole entry, looked up): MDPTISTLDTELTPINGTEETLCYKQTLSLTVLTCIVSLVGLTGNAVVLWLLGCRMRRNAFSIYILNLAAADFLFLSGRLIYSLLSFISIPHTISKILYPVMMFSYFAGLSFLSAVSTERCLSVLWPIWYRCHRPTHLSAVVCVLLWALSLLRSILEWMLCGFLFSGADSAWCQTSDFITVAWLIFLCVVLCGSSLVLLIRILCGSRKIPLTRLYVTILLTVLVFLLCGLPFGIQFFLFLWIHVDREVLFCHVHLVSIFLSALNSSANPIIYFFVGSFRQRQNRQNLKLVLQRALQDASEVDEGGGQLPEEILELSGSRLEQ
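System: HEK293 cells stably expressing human MrgX1 receptor; Dosing: test compound in the initial addition of three; Schedule: overnight plating, then 30 min 37 °C plus 30 min room-temperature dye loading; Detection: kinetic calcium dye fluorescence, Fluo-4 NW; Controls: per-plate positive and negative controls for Z′ factor.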
MrgX1 PAM: allosterically activates human MrgX1 receptor signaling; Q96LB2; MrgX1-HEK293, Fluo-4 calcium flux, FDSS; hits give high values; B-score at 10 µM; hit rate 0.63% among 310,000; AID 588675;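 active = plate-corrected calcium response at least 3 library SD above typical, normal starting fluorescence, not activating the receptor alone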;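 note: compound read alongside a low EC10 to EC30 dose of BAM8-22 agonist; peak minus trough fluorescence over baseline measured at the second addition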
RGS4 inh: inhibitors of human RGS4; P49798; HEK293 M3R/RGS4 inducible, Fluo-4 calcium flux; hits give high values; triggered by carbachol at its EC20; B-score at 10 µM; hit rate 0.45% among 310,000; AID 463165;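 active = B-score, a plate-corrected calcium signal, over three deviations above library mean, with baseline fluorescence within five deviations of library mean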;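 note: RGS4 expression induced by doxycycline in cells with stable M3 receptor; B-score is computed from the integrated fluorescence ratio over baseline after carbachol; higher B-score means a larger calcium signal and so more RGS4 inhibition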
Target sequence (P49798 whole entry, looked up): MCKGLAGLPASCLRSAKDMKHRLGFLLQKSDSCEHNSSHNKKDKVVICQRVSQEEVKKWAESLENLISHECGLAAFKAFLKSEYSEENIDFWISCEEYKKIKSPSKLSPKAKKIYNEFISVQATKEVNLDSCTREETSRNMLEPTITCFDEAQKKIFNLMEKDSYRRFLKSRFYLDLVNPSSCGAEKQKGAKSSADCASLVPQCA
MrgX1 antag: antagonists of human MrgX1 receptor. B-score at 10 µM. AID 588676. hit rate 1.3% among 310,000. Q96LB2. MRGX1-HEK293 calcium flux, Fluo-4, BAM8-22 antagonism; hits give low values;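 active = calcium-response B-score plate-corrected more than 3 library SD below zero, starting fluorescence within 5 deviations, no agonist response on first addition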;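 note: peak minus trough fluorescence over baseline after final BAM8-22 challenge near maximal dose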
RGS4 inh valid: RGS4 inhibitor validation; hit rate 65% among 1,700; HEK293 M3R/RGS4, carbachol calcium Fluo-4 fluorescence; carbachol added at its EC20; 0 = buffer wells, 100 = carbachol control; AID 492999; calcium response, % at 10 µM; shares compounds with RGS4 inh;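 active = duplicate-averaged calcium response above the buffer-only control mean plus 5 SD of those controls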;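 note: integrated fluorescence ratio F max minus min over baseline F0; higher response in RGS4-induced cells means RGS4 inhibition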
M3R Ca ctr: checks RGS4 inhibitor effects in non-induced HEK293 M3R cells. activity (percent), % at 10 µM. hit rate 20% among 1,900. carbachol calcium Fluo-4; submaximal (EC20) carbachol stimulus; buffer wells 0%, carbachol control wells 100%. shares compounds with RGS4 inh; call rule not given here;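 note: RGS4 induction absent so cells express M3R without RGS4; higher means more calcium signal and flags a non-specific hit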
M3R basal Ca ctr: second RGS4 inhibitor counter-screen in uninduced cells lacking carbachol; calcium response (agonist-mode artifact), % at 10 µM; shares compounds with RGS4 inh; AID 493001; hit rate 22% among 1,900; HEK293 M3R/RGS4 non-induced, Fluo-4 calcium, no carbachol; normalised: buffer wells 0%, carbachol wells 100%;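 active = duplicate-averaged calcium rise in uninduced cells above buffer wells' mean plus 5 SD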
Numbers stand for hits; - = inactive; . = not tested or not shown. The list is not random: actives were taken first. Their share in the collection is about 3.5%.

SMILES | RGS4 pot | MrgX1 ag | MrgX1 PAM | RGS4 inh | MrgX1 antag | RGS4 inh valid | M3R Ca ctr | M3R basal Ca ctr
COc1ccccc1C(=O)C1CCCN(Cc2cn[nH]c2C2CCCCC2)C1 (centres undefined) | - | - | - | - | - | . | . | .
CCCCC1=CC2=C(c3ccco3)C(=O)C(C)(OC(=O)c3ccc(OC)cc3)C(=O)C2=CN1c1ccccc1 (centres undefined) | - | - | - | - | - | . | - | -
N#Cc1c(NC(=O)CSc2ncn[nH]2)sc2c1CCCC2 | - | - | - | 5.08 | - | 8.5% | - | -
CN(C(=O)COC(=O)/C=C/c1ccc(F)cc1)c1c(N)n(Cc2ccccc2)c(=O)[nH]c1=O | - | - | - | - | - | . | . | .
OC(COc1ccc(Br)cc1)CN1CCC(Cc2ccccc2)CC1 (centres undefined) | - | - | - | - | - | . | . | .
CC1(c2ccccc2)NC(=O)N(CC(=O)N2CCN(S(=O)(=O)c3cccc([N+](=O)[O-])c3)CC2)C1=O (centres undefined) | - | - | - | - | - | . | . | .
COc1cc2c(cc1OC)-c1cc(Nc3ccc(C)cc3)nc(=O)n1CC2 | - | - | - | - | - | . | - | -
CC(C)C[C@H](NC(=O)OC(C)(C)C)C(=O)N[C@@H](CO)[C@H](O)[C@@H]1C[C@@H]1C(=O)NC1CCCCC1 | - | - | - | - | - | . | . | .
COC(=O)CCCC1=CC2=C(c3ccccc3)C(=O)C(C)(OC(=O)C3CCCC3)C(=O)C2=CN1Cc1ccc(OC)cc1 (centres undefined) | - | - | - | - | - | . | . | .
O=C(NCc1cccnc1)Nc1ccc(Cl)cc1 | - | - | - | - | - | . | . | .
CCN(Cc1ccccc1)C(=O)Cn1cnc2c1c(=O)n(C)c(=O)n2C | - | - | - | - | - | . | . | .
CC(C)C[C@H](NC(=O)c1nc[nH]c1C(=O)NCCCCCNC(=O)OC(C)(C)C)C(=O)OCc1ccccc1 | - | - | - | - | - | . | . | .
CN1CCN(CCC2Oc3cc([N+](=O)[O-])ccc3NC2=O)CC1 (centres undefined) | - | - | - | - | - | . | . | .
COc1ccccc1C(=O)Nc1ccc(S(=O)(=O)N2CCCCC2)cc1 | - | - | - | - | - | . | . | .
CCC(C)NC(=O)CN1c2cccc3cccc(c23)S1(=O)=O (centres undefined) | - | - | - | - | - | . | . | .
COc1ccc(NC(=O)CC2C(=O)NCCN2C(=O)Nc2ccc(C(F)(F)F)cc2)cc1 (centres undefined) | - | - | - | 8.84 | - | 20.5% | 29.0% | -
CCOc1ccccc1/C=C(\C#N)C(=O)Nc1cccc(C(=O)O)c1 | - | - | - | 4.98 | - | 14.0% | - | -
COc1cc(/C=N/NC(=S)Nc2cccc(Cl)c2C)ccc1OCC(=O)N1CC(C)OC(C)C1 (centres undefined) | - | - | - | 12.9 | - | - | - | -
O=C1NC(c2ccccc2)=C(c2ccc3ccccc3n2)C(c2ccccc2)N1 (centres undefined) | - | - | - | - | - | . | . | .
O=C(COC(=O)Cc1cccc(C(F)(F)F)c1)Nc1ccccc1 | - | - | - | - | - | . | . | .
CCc1cc(-c2[nH]ncc2-c2ccc([N+](=O)[O-])cc2)c(O)cc1OC | - | - | 25.6 | 12.3 | - | 34.0% | - | -
Cc1nn(CCOc2ccccc2)c(=O)n1-c1ccccc1 | - | - | - | - | - | . | . | .
O=C(Nc1ccc(S(=O)(=O)N2CCCCC2)cc1)C1CCCN(C(=O)c2ccc(Cl)cc2)C1 (centres undefined) | - | - | - | - | - | . | . | .
Cc1nn(C)c(C(=O)Sc2cccc(Cl)c2)c1[N+](=O)[O-] | - | - | - | - | - | . | . | .
COc1cc(/C=C/C(=O)c2ccc(C)cc2)ccc1OCC#N | - | - | - | - | - | - | 31.5% | -
SMILES | RGS4 pot | MrgX1 ag | MrgX1 PAM | RGS4 inh | MrgX1 antag | RGS4 inh valid | M3R Ca ctr | M3R basal Ca ctr
CC(C)(C)c1cc(N2CCOCC2)n2ncc(-c3ccc(Cl)cc3)c2n1 | - | - | - | 11.5 | - | 27.0% | 47.0% | -
COCc1cc(C)nc(NC2CCCCC2)c1C#N | . | - | - | . | - | . | . | .
O=C1C2CCCN2C(c2cccc(Br)c2)N1c1ccc(F)cc1 (centres undefined) | - | - | - | - | - | . | . | .
O=C(CN1C(=O)c2ccccc2C1=O)Nc1ccc(Cl)cn1 | - | - | - | - | - | . | . | .
Cc1ccc(-c2csc(NC(=O)CSc3nc(C)cc(=O)[nH]3)n2)cc1 | - | - | - | 13 | - | 12% | - | -
O=C(CC1C(=O)NCCN1C(=O)Nc1ccc(F)cc1)Nc1ccc(F)cc1 (centres undefined) | - | - | - | - | - | . | - | -
C/C(=N\NC(=O)c1cc(-c2ccc(C)s2)[nH]n1)c1ccco1 | - | - | - | - | - | . | . | .
CCOc1ccc(CCNC(=O)Cn2nc(C)n3cccc3c2=O)cc1OCC | - | - | - | - | - | . | . | .
Cc1ccc([C@H]2C(C#N)=C(N)Oc3cc(C)oc(=O)c32)o1 | - | - | - | 6.9 | - | 26% | - | -
C[C@]12C(=O)N(c3cccc(F)c3)C(=O)N1[C@@H]1c3ccccc3OC[C@@H]1[C@H]2c1ccccc1 | - | - | - | - | - | - | - | -
Cc1ccccc1-n1ncc2c1CC(C)(C)CC2NC(=O)c1ccncc1 (centres undefined) | - | - | - | - | - | . | . | .
CN1C(=O)S/C(=C\c2ccccc2OCc2ccc(C(=O)O)cc2)C1=O | - | - | - | 6.19 | - | 13.5% | - | -
COCCCNC(=O)CCCN1C(=O)c2cccnc2Sc2ccccc21 | - | - | - | - | - | . | . | .
Cc1[nH]c2ccccc2c1C(=O)CN1C(=O)NC(C)(c2ccc(Cl)cc2Cl)C1=O (centres undefined) | - | - | - | 10 | - | 30% | - | 56%
COC(=O)c1ccccc1NC(=O)CSc1nc2cccnc2n1C | - | - | - | - | - | . | . | .
COc1ccc(Nc2nc(N3CCCC3)nc(N3CCCC3)n2)c(OC)c1 | - | - | - | - | - | - | - | -
C=CCN1C(=O)/C(=C/c2ccc(-c3ccc(F)cc3)o2)SC1=S | - | - | - | 14 | -5.6 | 34% | - | 60%
CN1CCN(C(=O)CCc2nc3ccccc3n2-c2ccccc2)CC1 | - | - | - | - | - | . | . | .
COCCCNC(=O)c1cn(Cc2c(F)cccc2Cl)nn1 | - | - | - | 5.1 | - | - | - | -
Cn1cc(/C=C2\SC(=S)N(NC(=O)c3ccccc3Cl)C2=O)c2ccccc21 | . | - | - | . | - | . | . | .
